Reference: ChEMBL document CHEMBL3603771, “Synthesis, biological evaluation and docking study of maleimide derivatives bearing benzenesulfonamide as selective COX-2 inhibitors and anti-inflammatory agents” (Bioorg Med Chem, 2015)

Key:
[1] = target: T1, Prostaglandin G/H synthase 2 (Homo sapiens) (UniProt P35354); settings: at 1 µM;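 further: recombinant enzyme with arachidonic acid substrate, compound preincubated 5 min, colorimetric read-out taken 2 min after reaction start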
T1 sequence (whole entry): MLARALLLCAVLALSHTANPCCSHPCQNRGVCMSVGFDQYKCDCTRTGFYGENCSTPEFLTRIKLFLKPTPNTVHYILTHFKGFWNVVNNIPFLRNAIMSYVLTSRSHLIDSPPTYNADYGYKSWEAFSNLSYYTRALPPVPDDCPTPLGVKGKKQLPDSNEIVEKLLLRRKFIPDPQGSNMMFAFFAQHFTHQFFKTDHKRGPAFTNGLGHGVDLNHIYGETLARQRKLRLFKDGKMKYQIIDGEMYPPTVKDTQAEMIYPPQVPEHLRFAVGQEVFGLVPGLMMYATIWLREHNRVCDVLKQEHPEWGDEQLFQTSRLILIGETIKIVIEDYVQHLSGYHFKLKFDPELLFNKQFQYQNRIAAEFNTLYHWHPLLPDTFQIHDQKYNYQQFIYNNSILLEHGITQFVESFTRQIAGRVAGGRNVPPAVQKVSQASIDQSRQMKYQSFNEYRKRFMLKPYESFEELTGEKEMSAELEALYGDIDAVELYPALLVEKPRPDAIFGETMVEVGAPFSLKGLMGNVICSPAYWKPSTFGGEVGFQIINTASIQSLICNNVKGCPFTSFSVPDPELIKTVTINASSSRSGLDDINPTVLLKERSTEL

[2] = Selectivity index, ratio of inhibition of human recombinant COX2 to inhibition of ovine COX1
Method in brief: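 Ovine COX-1 or human recombinant COX-2 in 0.1 M Tris-HCl pH 8 with heme, preincubated with compound (DMSO stock) 5 min at 25°C. TMPD and arachidonic acid then added, 2 min at 25°C. Peroxidase activity read as oxidized TMPD at 590 nm. Compounds tested at 1 μM; % inhibition is the mean of two determinations. Selectivity index taken as COX-2/COX-1.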

[3] = target: T2, Prostaglandin G/H synthase 1 (Ovis aries) (UniProt P05979); assay: Inhibition of ovine COX1 using arachidonic acid as substrate at 1 uM preincubated for 5 mins measured after 2 mins by colorimetric analysis
T2 sequence (whole entry): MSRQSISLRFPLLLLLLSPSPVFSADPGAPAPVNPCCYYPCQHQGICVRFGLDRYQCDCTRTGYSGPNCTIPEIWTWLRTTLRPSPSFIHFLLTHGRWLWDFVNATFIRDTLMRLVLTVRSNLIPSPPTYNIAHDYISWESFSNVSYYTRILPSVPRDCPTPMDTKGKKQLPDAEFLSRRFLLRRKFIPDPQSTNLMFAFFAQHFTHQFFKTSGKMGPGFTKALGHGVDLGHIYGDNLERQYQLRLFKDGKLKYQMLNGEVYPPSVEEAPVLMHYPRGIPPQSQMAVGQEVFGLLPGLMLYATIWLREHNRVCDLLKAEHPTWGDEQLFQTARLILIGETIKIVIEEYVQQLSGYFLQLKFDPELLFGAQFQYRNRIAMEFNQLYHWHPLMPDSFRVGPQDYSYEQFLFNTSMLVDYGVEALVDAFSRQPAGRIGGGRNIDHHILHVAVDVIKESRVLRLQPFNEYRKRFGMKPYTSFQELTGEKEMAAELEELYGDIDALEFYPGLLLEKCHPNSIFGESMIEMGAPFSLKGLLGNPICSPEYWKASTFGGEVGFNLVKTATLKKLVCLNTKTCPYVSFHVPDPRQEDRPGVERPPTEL
Method in brief: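 Ovine COX-1 or human recombinant COX-2 in 0.1 M Tris-HCl pH 8 with heme, preincubated with compound (DMSO stock) 5 min at 25°C. TMPD and arachidonic acid then added, 2 min at 25°C. Peroxidase activity read as oxidized TMPD at 590 nm. Selectivity index taken as COX-2/COX-1.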

[4] = tested on: Rattus norvegicus; assay: Antiinflammatory activity in Wistar albino rat assessed as inhibition of carrageenan-induced hind paw edema at 20 mg/kg, po after 3 hrs by plethysmometer; format: functional
Method in brief: (§1)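 Adult male Wistar albino rats, 150-200 g, fasted 24 h, six per group. Compounds at 20 mg/kg suspended in 1% CMC in water (10 mL/kg) given orally; vehicle-only controls. Carrageenan in normal saline injected into the plantar surface of the right hind paw 30 min after dosing.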

[5] = tested on: Rattus norvegicus; assay: Antiinflammatory activity in Wistar albino rat assessed as inhibition of carrageenan-induced hind paw edema at 20 mg/kg, po after 1 hr by plethysmometer; format: functional
Method in brief: as §1

[6] = tested on: Rattus norvegicus; assay: Antiinflammatory activity in Wistar albino rat assessed as inhibition of carrageenan-induced hind paw edema at 20 mg/kg, po after 5 hrs by plethysmometer; format: functional
Method in brief: as §1

[7] = tested on: Rattus norvegicus; assay: Toxicity in Wistar albino rat assessed as ulcer index at 20 mg/kg, po qd for 3 days measured after 6 hrs of last dose; format: organism-based; settings: in vivo
Method in brief: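 Male albino rats, 150-200 g, fasted 12 h with water ad libitum. Dosed orally at 20 mg/kg/day once daily for 3 days; controls received 7% gum acacia vehicle. Killed by ether overdose 6 h after the last dose. Stomachs opened along the greater curvature and scored for ulcers. Ulcer index by the Robert method from % incidence/10, mean ulcer number per stomach and severity score.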

| Compound | inhibition [1] | Selectivity Index [2] | inhibition [3] | inhibition in vivo at 20 mg/kg [4] | inhibition in vivo at 20 mg/kg [5] | inhibition in vivo at 20 mg/kg [6] | UI [7] |
| --- | --- | --- | --- | --- | --- | --- | --- |
| NS(=O)(=O)c1ccc(N2C(=O)C(Cl)=C(Nc3ccc(Cl)cc3)C2=O)cc1 | 24.4% | 2.6 | 9.37% | – | – | – | – |
| NS(=O)(=O)c1ccc(N2C(=O)C(Cl)=C(Nc3ccc(F)cc3)C2=O)cc1 | 27.6% | 20.8 | 1.33% | – | – | – | – |
| COc1ccccc1NC1=C(Cl)C(=O)N(c2ccc(S(N)(=O)=O)cc2)C1=O | 15.7% | 2.19 | 7.14% | – | – | – | – |
| COc1cccc(NC2=C(Cl)C(=O)N(c3ccc(S(N)(=O)=O)cc3)C2=O)c1 | 44.2% | 49.7 | 0.89% | 71.5% | 73% | 77.3% | – |
| Cc1ccc(-c2cc(C(F)(F)F)nn2-c2ccc(S(N)(=O)=O)cc2)cc1 [CELECOXIB] | – | – | – | 100% | 92.2% | 100% | 11.9 |
| Cc1cc(C)cc(NC2=C(Cl)C(=O)N(c3ccc(S(N)(=O)=O)cc3)C2=O)c1 | 6.91% | 15.7 | 0.44% | – | – | – | – |
| NS(=O)(=O)c1ccc(N2C(=O)C(Cl)=C(Nc3cccc(Cl)c3)C2=O)cc1 | 42.4% | 47.6 | 0.89% | 70.4% | 69.1% | 72.1% | – |
| NS(=O)(=O)c1ccc(N2C(=O)C(Cl)=C(Nc3ccc([N+](=O)[O-])cc3)C2=O)cc1 | 17.1% | 19.1 | 0.89% | – | – | – | – |
| NS(=O)(=O)c1ccc(N2C(=O)C(Cl)=C(Nc3ccc(Cl)c(Cl)c3)C2=O)cc1 | 30.4% | 3.78 | 8.03% | – | – | – | – |
| Cc1ccc(NC2=C(Cl)C(=O)N(c3ccc(S(N)(=O)=O)cc3)C2=O)c(C)c1 | 13.8% | 2.57 | 5.35% | – | – | – | – |
| COc1ccc(NC2=C(Cl)C(=O)N(c3ccc(S(N)(=O)=O)cc3)C2=O)cc1 | 10.6% | 11.9 | 0.89% | – | – | – | – |
| NS(=O)(=O)c1ccc(N2C(=O)C(Cl)=C(Nc3ccc(C(F)(F)F)cc3)C2=O)cc1 | 27.2% | 6.78 | 4.01% | – | – | – | – |

Second part, led by results:

| inhibition [1] | Selectivity Index [2] | inhibition [3] | Compound | inhibition in vivo at 20 mg/kg [4] | inhibition in vivo at 20 mg/kg [5] | inhibition in vivo at 20 mg/kg [6] | UI [7] |
| --- | --- | --- | --- | --- | --- | --- | --- |
| 39.6% | 44.5 | 0.89% | NS(=O)(=O)c1ccc(N2C(=O)C(Cl)=C(Nc3ccccc3)C2=O)cc1 | 56.8% | 35.4% | 62.1% | – |
| 7.37% | 0.611 | 12.1% | NS(=O)(=O)c1ccc(N2C(=O)C(Cl)=C(Cl)C2=O)cc1 | – | – | – | – |
| 49.3% | 55.4 | 0.89% | NS(=O)(=O)c1ccc(N2C(=O)C(Cl)=C(Nc3cccc(F)c3)C2=O)cc1 | 81% | 79.8% | 82.6% | 8.3 |
| 27.2% | 6.78 | 4.01% | NS(=O)(=O)c1ccc(N2C(=O)C(Cl)=C(Nc3cccc(Cl)c3Cl)C2=O)cc1 | – | – | – | – |
| 39.6% | 44.5 | 0.89% | NS(=O)(=O)c1ccc(N2C(=O)C(Cl)=C(Nc3ccccc3F)C2=O)cc1 | 71% | 69.2% | 74.9% | – |
| 6.45% | 14.7 | 0.44% | NS(=O)(=O)c1ccc(N2C(=O)C(Cl)=C(N3CCCCC3)C2=O)cc1 | – | – | – | – |
| 10.1% | 1.62 | 6.25% | Cc1ccccc1NC1=C(Cl)C(=O)N(c2ccc(S(N)(=O)=O)cc2)C1=O | – | – | – | – |
| 23% | 12.9 | 1.78% | Nc1ccccc1NC1=C(Cl)C(=O)N(c2ccc(S(N)(=O)=O)cc2)C1=O | – | – | – | – |
